In ChEMBL document CHEMBL1124476, “1-(2-aminoethyl)-6-aryl-4H- [1,2,4]triazolo[4,3-a][1,4]benzodiazepines with diuretic and natriuretic activity” (J Med Chem, 1989):

Key:
Rattus norvegicus [1] = assay: Mean excretion of potassium in conscious rats at a dose of 3.0 mg/kg given orally; format: ADME, organism-based; design: dose 3 mg/kg, route oral; settings: in vivo, po
Outline: (§1)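 Secondary dose-response in male Sprague-Dawley rats (~160 g), fasted and hydrated as in the primary screen. Oral gavage at 0.3-100 mg/kg in 25 mL/kg saline/0.5% CMC, three cages of two rats per dose. Urine collected 5 h; Na, K, Cl, HCO3 measured. Values are mean excretion (mequiv), compared with controls at P < 0.05.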

Rattus norvegicus [2] = assay: Mean excretion of potassium in conscious rats at a dose of 30 mg/kg given orally; format: ADME, organism-based; design: dose 30 mg/kg, route oral; settings: in vivo, po; outline: as §1
Rattus norvegicus [3] = assay: Mean excretion of chloride in conscious rats at a dose of 30 mg/kg given orally; format: ADME, organism-based; design: dose 30 mg/kg, route oral; settings: in vivo, po; outline: as §1
Rattus norvegicus [4] = species on record: Rattus norvegicus; assay: […]; format: ADME, organism-based, Urine; design: dose 3 mg/kg, route oral; settings: in vivo, po, 3 mg/kg
Outline: (§2)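 Male Sprague-Dawley rats, about 160 g, fasted 24 h and water withheld 1 1/2 h beforehand; food and water withheld during the test. Dosing by gavage with 25 mL/kg 0.9% saline containing 0.5% (carboxymethyl)cellulose, agent dissolved or suspended. Three cages of two rats each per dose, held in metabolism cages. Urine collected over 5 h. Volume given in mL, Na+ in mequiv. Significance versus control at P < 0.05.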

Rattus norvegicus [5] = species on record: Rattus norvegicus; assay: […]; format: ADME, organism-based, Urine; design: dose 30 mg/kg, route oral; settings: in vivo, po, 30 mg/kg; outline: as §2
Rattus norvegicus [6] = species on record: Rattus norvegicus; assay: […]; format: ADME, organism-based, Urine; design: dose 1 mg/kg, route oral; settings: in vivo, po, 1 mg/kg
Outline: (§3)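 Dose-response test in male Sprague-Dawley rats of about 160 g, fasted 24 h, with water withheld 1½ h before and during the test. Each rat got a single gavage of 25 mL/kg 0.9% saline with 0.5% carboxymethylcellulose carrying the agent (0.3–100 mg/kg range). Rats were housed two per metabolism cage, and urine was collected for 5 h. Mean urine volume (mL) was compared with controls (P < 0.05).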

Rattus norvegicus [7] = assay: Mean excretion of Cl- in conscious rats at a dose of 0.3 mg/kg given orally; format: ADME, organism-based, Urine; design: dose 0.3 mg/kg, route oral; settings: in vivo, po; outline: as §3
[8] = Diuretic activity at 40 mg/kg (screening dose-90.5 umol/kg) in […] in a one stage experiment; T/C = urine vol of treated rats / urine vol of control rats; format: functional
Outline: (§4)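 40 mg/kg given by gavage in 25 mL/kg 0.9% saline with 0.5% (carboxymethyl)cellulose. Four rats per agent, two per metabolism cage; 20 controls; 5 h urine. T/C = treated/control urine volume. Stage-1 T/C of 1.66 or more leads to stage 2; product T/C1·T/C2 of 3.34 or more counts as active.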

Rattus norvegicus [9] = species on record: Rattus norvegicus; assay: […]; format: ADME, organism-based, Urine; design: dose 100 mg/kg, route oral; settings: in vivo, po, 100 mg/kg; outline: as §2
Rattus norvegicus [10] = assay: Mean excretion of chloride in conscious rats at a dose of 100 mg/kg given orally; format: ADME, organism-based; design: dose 100 mg/kg, route oral; settings: in vivo, po; outline: as §1
Rattus norvegicus [11] = assay: Mean excretion of chloride in conscious rats at a dose of 1.0 mg/kg given orally; format: ADME, organism-based; design: dose 1 mg/kg, route oral; settings: in vivo, po; outline: as §1
Rattus norvegicus [12] = species on record: Rattus norvegicus; assay: […]; format: ADME, organism-based, Urine; design: dose 10 mg/kg, route oral; settings: in vivo, po, 10 mg/kg; outline: as §2
Rattus norvegicus [13] = assay: Mean excretion of sodium in conscious rats at a dose of 0.3 mg/kg given orally; format: ADME, organism-based; design: dose 0.3 mg/kg, route oral; settings: in vivo, po; outline: as §2
Rattus norvegicus [14] = assay: Mean excretion of potassium in conscious rats at a dose of 0.3 mg/kg given orally; format: ADME, organism-based; design: dose 0.3 mg/kg, route oral; settings: in vivo, po; outline: as §1
Rattus norvegicus [15] = assay: Mean excretion of potassium in conscious rats at a dose of 10 mg/kg given orally; format: ADME, organism-based; design: dose 10 mg/kg, route oral; settings: in vivo, po; outline: as §1
Canis familiaris [16] = assay: Effect of compound on glomerular filtration rate before infusion with 10 mg/kg/hr fose into renal artery of anesthetized dogs; format: ADME, organism-based, Canis lupus familiaris; settings: dog, in vivo
Outline: (§5)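 Anesthetized dogs; drug added to saline pumped at 0.3 mL/min through a needle into one renal artery, contralateral kidney as control. 10 mg/kg per h, with 30-60 min stabilization first. Urine volume and GFR (inulin clearance) taken before and after infusion; means ± SEM in mL/min, N = 5, P < 0.05.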

Rattus norvegicus [17] = assay: Mean excretion of sodium in conscious rats at a dose of 100 mg/kg given orally; format: ADME, organism-based; design: dose 100 mg/kg, route oral; settings: in vivo, po; outline: as §2
Rattus norvegicus [18] = assay: Mean excretion of sodium in conscious rats at a dose of 3.0 mg/kg given orally; format: ADME, organism-based; design: dose 3 mg/kg, route oral; settings: in vivo, po; outline: as §2
Rattus norvegicus [19] = species on record: Rattus norvegicus; assay: […]; format: ADME, organism-based, Urine; design: dose 0.3 mg/kg, route oral; settings: in vivo, po, 0.3 mg/kg; outline: as §3
Rattus norvegicus [20] = assay: Mean excretion of sodium in conscious rats at a dose of 10 mg/kg given orally; format: ADME, organism-based; design: dose 10 mg/kg, route oral; settings: in vivo, po; outline: as §2
Rattus norvegicus [21] = assay: Mean excretion of potassium in conscious rats at a dose of 1.0 mg/kg given orally; format: ADME, organism-based; design: dose 1 mg/kg, route oral; settings: in vivo, po; outline: as §1
Rattus norvegicus [22] = assay: Mean excretion of potassium in conscious rats at a dose of 100 mg/kg given orally; format: ADME, organism-based; design: dose 100 mg/kg, route oral; settings: in vivo, po; outline: as §1
[23] = Diuretic activity at 40 mg/kg (screening dose-90.5 umol/kg) in […] in a two stage experiment; T/C1.2 = urine vol of treated rats / urine vol of control rats; format: functional; outline: as §4
Canis familiaris [24] = assay: Effect of compound on urinary volume before infusion with 10 mg/kg/hr fose into renal artery of anesthetized dogs; format: ADME, organism-based, Canis lupus familiaris, Urine; settings: dog, in vivo; outline: as §5
Canis familiaris [25] = assay: Effect of compound on urinary volume after infusion with 10 mg/kg/hr fose into renal artery of anesthetized dogs; format: ADME, organism-based, Canis lupus familiaris, Urine; settings: dog, in vivo; outline: as §5
Rattus norvegicus [26] = assay: Mean excretion of chloride in conscious rats at a dose of 10 mg/kg given orally; format: ADME, organism-based; design: dose 10 mg/kg, route oral; settings: in vivo, po; outline: as §1
Canis familiaris [27] = assay: Effect of compound on glomerular filtration rate after infusion with 10 mg/kg/hr fose into renal artery of anesthetized dogs; format: ADME, organism-based, Canis lupus familiaris; settings: dog, in vivo; outline: as §5
Rattus norvegicus [28] = assay: Mean excretion of sodium in conscious rats at a dose of 30 mg/kg given orally; format: ADME, organism-based; design: dose 30 mg/kg, route oral; settings: in vivo, po; outline: as §2
Rattus norvegicus [29] = assay: Mean excretion of chloride in conscious rats at a dose of 3.0 mg/kg given orally; format: ADME, organism-based; design: dose 3 mg/kg, route oral; settings: in vivo, po; outline: as §1
Rattus norvegicus [30] = assay: Mean excretion of […] in conscious rats at a dose of 1.0 mg/kg given orally; format: ADME, organism-based; design: dose 1 mg/kg, route oral; settings: in vivo, po; outline: as §2
[31] = Diuretic activity at 40 mg/kg (screening dose-105.3 umol/kg) in […] in a one stage experiment; T/C = urine vol of treated rats / urine vol of control rats; format: functional; outline: as §4
[32] = Diuretic activity at 40 mg/kg (screening dose-82.2 umol/kg) in […] in a one stage experiment; T/C = urine vol of treated rats / urine vol of control rats; format: functional; outline: as §4
[33] = Diuretic activity at 40 mg/kg (screening dose-82.2 umol/kg) in […] in a two stage experiment; T/C1.2 = urine vol of treated rats / urine vol of control rats; format: functional; outline: as §4
[34] = Diuretic activity at 40 mg/kg (screening dose-77.5 umol/kg) in […] in a one stage experiment; T/C = urine vol of treated rats / urine vol of control rats; format: functional; outline: as §4
[35] = Diuretic activity at 40 mg/kg (screening dose-61.3 umol/kg) in […] in a one stage experiment; T/C = urine vol of treated rats / urine vol of control rats; format: functional; outline: as §4

SMILES | Mean excretion of K+ (Rattus norvegicus [1]) [m equiv] | Mean excretion of K+ (Rattus norvegicus [2]) [m equiv] | Mean excretion of Cl- (Rattus norvegicus [3]) [m equiv] | Mean urine volume (Rattus norvegicus [4]) [mL] | Mean urine volume (Rattus norvegicus [5]) [mL] | Mean urine volume (Rattus norvegicus [6]) [mL] | Mean excretion of Cl- (Rattus norvegicus [7]) [m equiv] | Mean urine volume (Rattus norvegicus [9]) [mL] | Mean excretion of Cl- (Rattus norvegicus [10]) [m equiv] | Mean excretion of Cl- (Rattus norvegicus [11]) [m equiv] | Mean urine volume (Rattus norvegicus [12]) [mL] | Mean excretion of Na+ (Rattus norvegicus [13]) [m equiv] | Mean excretion of K+ (Rattus norvegicus [14]) [m equiv] | Mean excretion of K+ (Rattus norvegicus [15]) [m equiv] | Mean excretion of Na+ (Rattus norvegicus [17]) [m equiv] | Mean excretion of Na+ (Rattus norvegicus [18]) [m equiv] | Mean urine volume (Rattus norvegicus [19]) [mL] | Mean excretion of Na+ (Rattus norvegicus [20]) [m equiv] | Mean excretion of K+ (Rattus norvegicus [21]) [m equiv] | Mean excretion of K+ (Rattus norvegicus [22]) [m equiv] | also measured
CN(C)CC(c1ccccc1)c1nnc2n1-c1ccc(Cl)cc1C(c1ccccc1)=NC2 (centres undefined) | 0.22 | 0.27 | 1.72 | 5.36 | 12 | 4.47 | 0.73 | 9.54 | 1.26 | 0.81 | 6.7 | 0.74 | 0.25 | 0.22 | 1.51 | 0.82 | 4.15 | 1.15 | 0.25 | 0.27 | T/C 1 [8]: 2.1; GFR (Canis familiaris [16]): 23 mL/min; T/C 1.2 [23]: 5.27; Urinary volume (Canis familiaris [24]): 0.2 mL/min; Urinary volume (Canis familiaris [25]): 0.9 mL/min; Mean excretion of Cl- (Rattus norvegicus [26]): 1.16 m equiv; GFR (Canis familiaris [27]): 18 mL/min; Mean excretion of Na+ (Rattus norvegicus [28]): 1.8 m equiv; Mean excretion of Cl- (Rattus norvegicus [29]): 0.89 m equiv; Mean excretion of Na+ (Rattus norvegicus [30]): 0.81 m equiv
CC(CN(C)C)c1nnc2n1-c1ccc(Cl)cc1C(c1ccccc1)=NC2 (centres undefined) |  |  |  |  |  |  |  |  |  |  |  |  |  |  |  |  |  |  |  |  | T/C 1 [31]: 1.25
CN(C)CC(c1ccccc1)c1nnc2n1-c1ccc(Br)cc1C(c1ccccc1)=NC2 (centres undefined) | 0.17 | 0.17 | 1.16 | 3.4 | 8.5 | 3.59 | 0.72 | 7.74 | 1.01 | 0.62 | 5.1 | 0.63 | 0.24 | 0.17 | 1.16 | 0.53 | 4.29 | 0.74 | 0.21 | 0.15 | T/C 1 [32]: 2.17; T/C 1.2 [33]: 4.73; Mean excretion of Cl- (Rattus norvegicus [26]): 0.78 m equiv; Mean excretion of Na+ (Rattus norvegicus [28]): 1.18 m equiv; Mean excretion of Cl- (Rattus norvegicus [29]): 0.6 m equiv; Mean excretion of Na+ (Rattus norvegicus [30]): 0.64 m equiv
Clc1ccc2c(c1)C(c1ccccc1)=NCc1nnc(C(CN3CCOCC3)c3ccccc3)n1-2 (centres undefined) |  |  |  |  |  |  |  |  |  |  |  |  |  |  |  |  |  |  |  |  | T/C 1 [34]: 1.46
CN1CCN(CC(c2ccccc2)c2nnc3n2-c2ccc(Cl)cc2C(c2ccccc2)=NC3)CC1.I (centres undefined) |  |  |  |  |  |  |  |  |  |  |  |  |  |  |  |  |  |  |  |  | T/C 1 [35]: 1.02
